Measured values from ChEMBL document CHEMBL1154110, “Identification, structure-activity relationships and molecular modeling of potent triamine and piperazine opioid ligands” (Bioorg Med Chem, 2009).
pIC50: −log10 of the molar value.

Columns and labels:
[1] = target: Delta-type opioid receptor (Rattus norvegicus, UniProt P33533); test: Displacement of [3H]DSLET from delta opioid receptor in rat brain by liquid scintillation counting; assay type: tissue-based
[2] = target: Kappa-type opioid receptor (Cavia porcellus, UniProt P41144); test: Displacement of [3H]U69593 from guinea pig kappa opioid receptor by liquid scintillation counting
Procedure, shortened: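 Receptor membrane suspension incubated with 3 nM [3H]U69,593 as the tritiated competitor. Unlabeled U50,488 served as the kappa standard: it generated a standard curve on every plate and defined nonspecific binding. IC50 values came from dose-response testing.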

[3] = target: Mu-type opioid receptor (Rattus norvegicus, UniProt P33535); test: Displacement of [3H]DAMGO from mu opioid receptor in rat brain by liquid scintillation counting; assay type: tissue-based
Sequence of Mu-type opioid receptor (P33535 whole entry): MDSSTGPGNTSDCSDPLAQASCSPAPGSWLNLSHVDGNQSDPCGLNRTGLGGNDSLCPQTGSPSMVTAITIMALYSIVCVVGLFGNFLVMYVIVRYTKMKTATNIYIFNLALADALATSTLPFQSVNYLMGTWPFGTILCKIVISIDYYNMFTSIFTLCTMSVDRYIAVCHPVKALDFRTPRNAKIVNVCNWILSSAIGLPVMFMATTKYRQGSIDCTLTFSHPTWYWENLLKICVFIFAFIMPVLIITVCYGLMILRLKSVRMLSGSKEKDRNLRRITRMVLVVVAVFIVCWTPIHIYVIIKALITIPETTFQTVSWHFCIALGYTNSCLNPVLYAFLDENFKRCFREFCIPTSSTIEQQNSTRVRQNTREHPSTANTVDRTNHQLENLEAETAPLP

Sequence of Kappa-type opioid receptor (P41144 whole entry): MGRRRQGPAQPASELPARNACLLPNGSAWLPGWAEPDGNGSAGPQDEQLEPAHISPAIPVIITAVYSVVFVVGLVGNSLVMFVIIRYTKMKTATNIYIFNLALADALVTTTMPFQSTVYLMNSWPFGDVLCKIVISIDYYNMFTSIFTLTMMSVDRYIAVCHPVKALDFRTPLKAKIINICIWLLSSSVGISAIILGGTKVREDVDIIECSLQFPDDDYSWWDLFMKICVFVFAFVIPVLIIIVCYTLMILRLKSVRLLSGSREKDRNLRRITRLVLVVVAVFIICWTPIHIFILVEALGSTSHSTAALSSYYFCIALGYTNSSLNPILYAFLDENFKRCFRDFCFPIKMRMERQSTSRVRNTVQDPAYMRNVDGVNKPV
Sequence of Delta-type opioid receptor (P33533 whole entry): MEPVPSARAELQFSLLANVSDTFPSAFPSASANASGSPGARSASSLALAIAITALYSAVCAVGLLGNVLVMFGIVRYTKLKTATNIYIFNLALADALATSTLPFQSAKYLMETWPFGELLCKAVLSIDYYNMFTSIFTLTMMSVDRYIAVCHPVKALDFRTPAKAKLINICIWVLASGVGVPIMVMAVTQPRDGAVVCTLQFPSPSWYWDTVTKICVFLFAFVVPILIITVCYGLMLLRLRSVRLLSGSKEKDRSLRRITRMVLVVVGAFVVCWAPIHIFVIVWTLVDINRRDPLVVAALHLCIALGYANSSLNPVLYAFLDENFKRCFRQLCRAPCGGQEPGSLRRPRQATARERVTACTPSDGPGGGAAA

Row | SMILES | pIC50 [1] | pIC50 [2] | pIC50 [3]
1 | CCC[C@H](CNC)NC[C@@H](CCC)NCCC1CC2CCC1C2 (stereo partly specified) | < 5.00 | < 6.00 | < 6.00
2 | CNC[C@H](Cc1ccc(O)cc1)N1CCN(CCc2cccc(C)c2)[C@@H](C(C)C)C1 | < 5.00 | < 6.00 | 6.69
3 | CNC[C@H](Cc1ccc(O)cc1)N1CCN(CCC2CC3CCC2C3)[C@@H](C(C)C)C1 (stereo partly specified) | < 5.00 | 6.43 | 6.65
4 | CNC[C@@H](Cc1ccc(O)cc1)N1CCN(CCCC2CCCCC2)[C@H](C(C)C)C1 | < 5.00 | 6.18 | 6.04
5 | CCCC[C@H](CNCc1ccccc1)N1CCN(CC2CCCCCC2)[C@H](Cc2ccc(O)cc2)C1 | < 5.00 | 6.79 | < 6.00
6 | CC(C)[C@@H]1CN([C@@H](CNCc2ccccc2)C(C)C)CCN1CCc1ccccc1 | < 5.00 | < 6.00 | < 6.00
7 | CCC[C@H](CNC)NC[C@H](Cc1ccc(O)cc1)NCC1CCC(C)CC1 (stereo partly specified) | < 5.00 | 5.76 | 6.65
8 | CC(C)[C@@H]1CN([C@@H](CNCc2ccccc2)C(C)C)CCN1CCC1CCCC1 | < 5.00 | < 6.00 | < 6.00
9 | CC(C)[C@H](CNCc1ccccc1)N1CCN(CCC2CC3CCC2C3)[C@@H](Cc2ccccc2)C1 (stereo partly specified) | < 5.00 | < 6.00 | < 6.00
10 | CC(C)CCN1CCN([C@@H](CNCc2ccccc2)C(C)C)C[C@H]1C(C)C | < 5.00 | < 6.00 | < 6.00
11 | CC[C@H](C)[C@@H](CNC)N1CCN(CCCC2CCCCC2)[C@H](C(C)C)C1 | < 5.00 | 7.24 | < 6.00
12 | CCC[C@H](CN[C@H](CNC)Cc1ccc(O)cc1)NCCC1CCCC1 | < 5.00 | 7.01 | 6.19
13 | CCCC[C@H](CNCc1ccccc1)N1CCN(CC(C)C)[C@H](Cc2ccc(O)cc2)C1 | < 5.00 | 6.99 | < 6.00
14 | CCC(C)[C@@H](CNC)N1CCN(CCC23CC4CC(CC(C4)C2)C3)[C@H](C(C)C)C1 (stereo partly specified) | < 5.00 | 6.92 | < 6.00
15 | CCC[C@H](CNC)NC[C@H](Cc1ccc(O)cc1)NCCC1CCCC1 | < 5.00 | 6.12 | 6.62
16 | CNC[C@H](Cc1ccc(O)cc1)N1CCN(CC2CCCCCC2)CC1 | < 5.00 | 7.03 | 6.82
17 | CC[C@H](C)[C@@H](CNC)N1CCN(CCC2CC3CCC2C3)[C@H](C(C)C)C1 (stereo partly specified) | < 5.00 | < 6.00 | < 6.00
18 | CCC[C@H](CNC)NC[C@@H](CCC)NCC1CCCCCC1 | < 5.00 | < 6.00 | < 6.00
19 | CC(C)[C@H](CNCc1ccccc1)N1CCN(CCC2CCCC2)[C@@H](Cc2ccccc2)C1 | < 5.00 | < 6.00 | < 6.00
20 | CCC[C@H](CNC)NC[C@@H](CCC)NCCC12CC3CC(CC(C3)C1)C2 | < 5.00 | < 6.00 | < 6.00
21 | CNC[C@@H](Cc1ccc(O)cc1)N1CCN(CC2CCCCCC2)[C@@H](C(C)C)C1 | < 5.00 | < 6.00 | < 6.00

Row | SMILES | pIC50 [1] | pIC50 [2] | pIC50 [3]
22 | CNC[C@@H](Cc1ccc(O)cc1)N1CCN(CCCC(C)C)CC1 | < 5.00 | < 6.00 | 6.33
23 | CNC[C@@H](Cc1ccc(O)cc1)N1CCN(CCC2CC3CCC2C3)CC1 (stereo partly specified) | < 5.00 | 6.32 | 7.04
24 | CNC[C@H](Cc1ccc(O)cc1)NC[C@H](Cc1ccc(O)cc1)NCC1CCC(C)CC1 (stereo partly specified) | < 5.00 | 6.99 | 6.50
25 | CCC[C@H](CN[C@H](CNC)Cc1ccc(O)cc1)NCC1CCC(C)CC1 (stereo partly specified) | < 5.00 | 7.85 | < 6.00
26 | CNC[C@@H](Cc1ccc(O)cc1)N1CCN(CCC2CC3CCC2C3)[C@H](C(C)C)C1 (stereo partly specified) | < 5.00 | 6.64 | 6.47
27 | CNC[C@H](Cc1ccc(O)cc1)NC[C@H](Cc1ccc(O)cc1)NCCC1CCCC1 | 5.54 | 6.73 | 6.77
28 | CCC[C@H](CN[C@H](CNC)Cc1ccc(O)cc1)NCCC1CC2CCC1C2 (stereo partly specified) | 5.68 | 7.77 | 6.76
29 | CCC[C@H](CNC)NC[C@@H](CCC)NCCC1CCCC1 | < 5.00 | 6.99 | < 6.00
30 | CNC[C@H](Cc1ccc(O)cc1)NC[C@H](Cc1ccc(O)cc1)NCC1CCCCCC1 | < 5.00 | 7.66 | 7.27
31 | CNC[C@@H](Cc1ccc(O)cc1)N1CCN(CCC2CC3CCC2C3)[C@@H](C(C)C)C1 (stereo partly specified) | < 5.00 | < 6.00 | < 6.00
32 | CCC[C@H](CNC)NC[C@H](Cc1ccc(O)cc1)NCC1CCCCCC1 | < 5.00 | 6.36 | 6.97
33 | CNC[C@H](Cc1ccc(O)cc1)NC[C@H](Cc1ccc(O)cc1)NCCC1CC2CCC1C2 (stereo partly specified) | < 5.00 | 6.34 | 6.57
34 | CCC[C@H](CN[C@H](CNC)Cc1ccc(O)cc1)NCCC12CC3CC(CC(C3)C1)C2 | < 5.00 | 7.43 | 6.28
35 | CNC[C@@H](Cc1ccc(O)cc1)N1CCN(CC2CCCCCC2)CC1 | < 5.00 | 6.65 | 7.05
36 | CC(C)(C)CCN1CCN([C@@H](CNCc2ccccc2)Cc2ccc(O)cc2)C[C@@H]1Cc1ccc(O)cc1 | 5.34 | 6.41 | < 6.00
37 | CCC[C@H](CNC)NC[C@H](Cc1ccc(O)cc1)NCCC1CC2CCC1C2 (stereo partly specified) | < 5.00 | 6.48 | 6.75
38 | CNC[C@@H](Cc1ccc(O)cc1)N1CCN(CCCC(C)C)[C@@H](C(C)C)C1 | < 5.00 | < 6.00 | < 6.00
39 | CNC[C@H](Cc1ccc(O)cc1)N1CCN(CCC2CC3CCC2C3)CC1 (stereo partly specified) | 5.71 | 6.43 | 6.78
40 | CCC[C@H](CNC)NC[C@@H](CCC)NCC1CCC(C)CC1 (stereo partly specified) | < 5.00 | < 6.00 | < 6.00
41 | CNC[C@@H](Cc1ccc(O)cc1)N1CCN(CCc2cccc(C)c2)[C@@H](C(C)C)C1 | < 5.00 | < 6.00 | < 6.00
42 | CC(C)[C@@H]1CN([C@@H](CNCc2ccccc2)C(C)C)CCN1CCC1CC2CCC1C2 (stereo partly specified) | < 5.00 | < 6.00 | < 6.00
